# Measured values from ChEMBL document CHEMBL1137328, “5-pyrrolidinylsulfonyl isatins as a potential tool for the molecular imaging of caspases in apoptosis” (J Med Chem, 2006).
# Activity calls are given as the source filed them. No cut-off for these calls is given here.
# Assays:
# Caspase-7 = target: T1, Caspase-7 (Homo sapiens, UniProt P55210); experiment: Inhibition of caspase 7
# T1 sequence (P55210 whole entry): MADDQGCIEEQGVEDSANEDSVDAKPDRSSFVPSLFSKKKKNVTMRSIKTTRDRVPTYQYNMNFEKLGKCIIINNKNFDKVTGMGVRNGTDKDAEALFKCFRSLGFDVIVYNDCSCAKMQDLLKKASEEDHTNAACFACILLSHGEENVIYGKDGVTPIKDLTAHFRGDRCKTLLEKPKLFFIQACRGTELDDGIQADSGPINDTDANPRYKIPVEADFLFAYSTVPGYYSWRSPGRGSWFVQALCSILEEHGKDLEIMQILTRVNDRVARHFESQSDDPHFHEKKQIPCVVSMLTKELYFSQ
# How it was run: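 Inhibitor in DMSO (final 5 pM–500 µM, single doses) preincubated 10 min, then Ac-DEVD-AMC (final 10 µM) reacted 10 min. Cleaved AMC quantified by fluorescence; IC50 by nonlinear regression.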
# Caspase-1 = target: T2, Caspase-1 (Homo sapiens, UniProt P29466); experiment: Inhibition of caspase 1
# T2 sequence (P29466 whole entry): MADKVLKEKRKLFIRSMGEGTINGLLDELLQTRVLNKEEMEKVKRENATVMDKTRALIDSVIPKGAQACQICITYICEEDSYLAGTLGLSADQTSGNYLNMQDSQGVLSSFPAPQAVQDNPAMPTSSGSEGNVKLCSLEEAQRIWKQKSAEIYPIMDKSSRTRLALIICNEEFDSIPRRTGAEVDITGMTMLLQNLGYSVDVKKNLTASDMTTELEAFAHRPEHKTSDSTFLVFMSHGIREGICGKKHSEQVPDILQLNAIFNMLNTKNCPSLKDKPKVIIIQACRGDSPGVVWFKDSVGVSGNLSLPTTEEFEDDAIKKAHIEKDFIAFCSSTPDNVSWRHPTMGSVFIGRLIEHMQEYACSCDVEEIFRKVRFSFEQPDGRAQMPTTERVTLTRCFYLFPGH
# How it was run: (§1)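 Recombinant human caspase-1, -6 or -8 at 0.5 units per assay, preincubated 10 min at 37 °C with compound in DMSO at single doses from 5 pM to 500 µM. Fluorogenic AMC substrate then added at 10 µM final (caspase-1 Ac-YVAD-AMC, caspase-6 Ac-VEID-AMC, caspase-8 Ac-IETD-AMC) for a further 10 min. Read-out was AMC fluorescence. IC50 taken by nonlinear regression.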
# Caspase-3 [1] = target: T3, Caspase-3 (Homo sapiens, UniProt P42574); experiment: Binding affinity to human caspase 3
# T3 sequence (P42574 whole entry): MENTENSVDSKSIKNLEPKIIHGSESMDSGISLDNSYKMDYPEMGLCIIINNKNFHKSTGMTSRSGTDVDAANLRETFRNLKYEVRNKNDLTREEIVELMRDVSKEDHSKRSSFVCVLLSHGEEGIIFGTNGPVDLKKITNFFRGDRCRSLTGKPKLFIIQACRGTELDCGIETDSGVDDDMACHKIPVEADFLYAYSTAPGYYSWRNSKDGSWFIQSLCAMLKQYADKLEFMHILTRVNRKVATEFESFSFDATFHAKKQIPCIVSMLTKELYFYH
# How it was run: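 Recombinant full-length human caspase-3 (1 unit/assay, 0.5 pM) preincubated 10 min at 37 °C with isatin in DMSO (single doses, 5 pM–500 µM) in 25 mM HEPES pH 7.5, 0.1% CHAPS, 50 mM KCl, 5 mM β-mercaptoethanol. Ac-DEVD-AMC (10 µM final) then added for 10 min. IC50 by nonlinear regression, converted to Ki = IC50/(1+[S]/KM). Mean of three assays.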
# Caspase-6 = target: T4, Caspase-6 (Homo sapiens, UniProt P55212); experiment: Inhibition of caspase 6; how it was run: as §1
# T4 sequence (P55212 whole entry): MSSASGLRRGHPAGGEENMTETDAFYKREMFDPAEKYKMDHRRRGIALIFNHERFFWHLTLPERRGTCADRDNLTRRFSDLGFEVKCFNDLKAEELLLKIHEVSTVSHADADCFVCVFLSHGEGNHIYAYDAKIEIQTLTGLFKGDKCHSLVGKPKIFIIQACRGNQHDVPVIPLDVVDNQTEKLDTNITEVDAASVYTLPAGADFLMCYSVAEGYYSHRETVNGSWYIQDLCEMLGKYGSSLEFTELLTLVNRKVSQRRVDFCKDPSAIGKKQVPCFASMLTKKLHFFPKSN
# Caspase-8 = Caspase-8 (Homo sapiens, UniProt Q14790); experiment: Inhibition of caspase 8; how it was run: as §1
# Caspase-3 [2] = target: T3, Caspase-3; experiment: Inhibition of caspase 3
# How it was run: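 Recombinant human caspases (0.5 units/assay) preincubated 10 min at 37 °C with isatin in DMSO (single doses, 5 pM–500 µM). The buffer for all was 0.1% CHAPS, 100 mM NaCl, 2 mM EDTA, 10% sucrose, with 20 mM HEPES pH 7.4. Caspase-1 used 100 mM HEPES and β-mercaptoethanol, and caspase-7 used β-mercaptoethanol. AMC substrates at 10 µM for 10 min: YVAD (caspase-1), DEVD (caspase-3/-7), VEID (caspase-6), IETD (caspase-8). IC50 by nonlinear regression.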
# HUVEC [3] = experiment: Inhibition of caspase 8 processing in apoptotic HUVEC at 50 uM; format: functional, cell-based; details: Homo sapiens
# How it was run: (§2)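 HUVEC grown on gelatin-coated dishes in RPMI-1640 with 15% calf serum, heparin and pituitary extract. Cells were preincubated 30 min with compound. Apoptosis was then induced by growth-factor withdrawal (RPMI-1640 alone), with compound present, for 8 h at 37 °C. Lysates (30 µg) were run on 15% SDS-PAGE Western blots for processed caspase-3 (p17/p12), caspase-8, caspase-9, cleaved PARP ([…]) and lamin A/C. Z-VAD-fmk served as full-inhibition control and β-actin as loading control.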
# HUVEC [4] = experiment: Inhibition of caspase 3 processing in apoptotic HUVEC at 10 uM; format: functional, cell-based; details: Homo sapiens; how it was run: as §2
# HUVEC [5] = experiment: Inhibition of PARP cleavage in apoptotic HUVEC at 50 uM; format: functional, cell-based; details: Homo sapiens; how it was run: as §2
# HUVEC [6] = experiment: Inhibition of caspase 9 processing in apoptotic HUVEC at 50 uM; format: functional, cell-based; details: Homo sapiens; how it was run: as §2
# HUVEC [7] = experiment: Inhibition of lamin A/C cleavage in apoptotic HUVEC at 50 uM; format: functional, cell-based; details: Homo sapiens; how it was run: as §2
# HUVEC [8] = experiment: Inhibition of caspase 9 processing in apoptotic HUVEC at 100 uM; format: functional, cell-based; details: Homo sapiens; how it was run: as §2
# HUVEC [9] = experiment: Inhibition of caspase 8 processing in apoptotic HUVEC at 100 uM; format: functional, cell-based; details: Homo sapiens; how it was run: as §2
# Chain of Caspase-8 (Q14790 217-374 limits assumed): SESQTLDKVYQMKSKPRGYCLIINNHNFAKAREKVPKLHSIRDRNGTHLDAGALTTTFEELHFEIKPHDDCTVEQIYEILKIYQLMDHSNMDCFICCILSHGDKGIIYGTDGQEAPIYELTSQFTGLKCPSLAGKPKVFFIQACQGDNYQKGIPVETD
# Chain of Caspase-8 (Q14790 385-479 limits assumed): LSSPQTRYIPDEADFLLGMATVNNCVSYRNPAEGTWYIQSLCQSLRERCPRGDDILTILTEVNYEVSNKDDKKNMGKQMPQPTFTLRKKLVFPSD
Compound,IC50 (Caspase-7),IC50 (Caspase-1),Ki (Caspase-3 [1]),IC50 (Caspase-6),IC50 (Caspase-8),IC50 (Caspase-3 [2]),Activity (HUVEC [3]),Activity (HUVEC [4]),Activity (HUVEC [5]),Activity (HUVEC [6]),Activity (HUVEC [7]),Activity (HUVEC [8]),Activity (HUVEC [9])
COC[C@@H]1CCCN1S(=O)(=O)c1ccc2c(c1)C(=O)C(=O)N2Cc1ccc(OCCOS(=O)(=O)c2ccc(C)cc2)cc1,13.8 nM,> 500000 nM,0.8 nM,> 500000 nM,> 500000 nM,1.7 nM,,,,,,,
COC[C@@H]1CCCN1S(=O)(=O)c1ccc2c(c1)C(=O)C(=O)N2Cc1ccc(O[Si](C)(C)C(C)(C)C)cc1,69.8 nM,> 7000 nM,1.9 nM,> 500000 nM,> 500000 nM,3.8 nM,,,,,,,
O=C1Nc2ccc(S(=O)(=O)N3CCC[C@H]3COc3ccccc3)cc2C1=O,294 nM,> 10000 nM,8.3 nM,> 500000 nM,> 500000 nM,16.9 nM,,,,,,,
COC[C@@H]1CCCN1S(=O)(=O)c1ccc2c(c1)C(=O)C(=O)N2Cc1ccc(O)cc1,32.3 nM,> 60000 nM,23.5 nM,> 500000 nM,> 500000 nM,47.8 nM,,,,,,,
COC[C@@H]1CCCN1S(=O)(=O)c1ccc2c(c1)C(=O)C(=O)N2Cc1ccc(OC)cc1,4 nM,> 10000 nM,,> 500000 nM,> 500000 nM,18.4 nM,Active,Active,Active,Active,Active,Active,Active
COC[C@@H]1CCCN1S(=O)(=O)c1ccc2c(c1)C(=O)C(=O)N2C,304 nM,> 25000 nM,1.2 nM,> 500000 nM,> 500000 nM,2.4 nM,Active,Active,Active,Active,Active,Active,Active
O=C1C(=O)N(Cc2ccc(O)cc2)c2ccc(S(=O)(=O)N3CCC[C@H]3COc3ccccc3)cc21,52.7 nM,> 25000 nM,4 nM,> 500000 nM,> 500000 nM,8.2 nM,,,,,,,
O=C1C(=O)N(Cc2ccc(I)cc2)c2ccc(S(=O)(=O)N3CCC[C@H]3COc3ccccc3)cc21,18.6 nM,> 500000 nM,,> 500000 nM,> 500000 nM,,,,,,,,
Cc1ccc(S(=O)(=O)OCCOc2ccc(CN3C(=O)C(=O)c4cc(S(=O)(=O)N5CCC[C@H]5COc5ccccc5)ccc43)cc2)cc1,50.9 nM,> 500000 nM,8.6 nM,> 500000 nM,> 500000 nM,17.5 nM,,,,,,,
COC[C@@H]1CCCN1S(=O)(=O)c1ccc2c(c1)C(=O)C(=O)N2Cc1ccc(I)cc1,1.8 nM,> 10000 nM,5.9 nM,> 500000 nM,> 500000 nM,12 nM,,Active,,,,,
COC[C@@H]1CCCN1S(=O)(=O)c1ccc2c(c1)C(=O)C(=O)N2Cc1ccc(OCCBr)cc1,25.7 nM,> 15000 nM,8 nM,> 500000 nM,> 500000 nM,16.3 nM,,,,,,,
CC(C)(C)[Si](C)(C)Oc1ccc(CN2C(=O)C(=O)c3cc(S(=O)(=O)N4CCC[C@H]4COc4ccccc4)ccc32)cc1,366 nM,> 500000 nM,9.8 nM,> 500000 nM,> 500000 nM,20 nM,,,,,,,
COc1ccc(CN2C(=O)C(=O)c3cc(S(=O)(=O)N4CCC[C@H]4COc4ccccc4)ccc32)cc1,31.2 nM,> 500000 nM,4.8 nM,> 500000 nM,> 500000 nM,9.7 nM,,,,,,,
O=C1C(=O)N(Cc2ccc(OCCBr)cc2)c2ccc(S(=O)(=O)N3CCC[C@H]3COc3ccccc3)cc21,42 nM,> 500000 nM,12.6 nM,> 500000 nM,> 500000 nM,25.6 nM,,,,,,,
COC[C@@H]1CCCN1S(=O)(=O)c1ccc2c(c1)C(=O)C(=O)N2,1290 nM,> 15000 nM,41.8 nM,> 500000 nM,> 500000 nM,84.9 nM,,,,,,,
O=C1C(=O)N(Cc2ccc(OCCF)cc2)c2ccc(S(=O)(=O)N3CCC[C@H]3COc3ccccc3)cc21,,> 500000 nM,0.2 nM,> 500000 nM,> 500000 nM,0.3 nM,,,,,,,
